Measurements as given in ChEMBL document CHEMBL1129264, “Mercaptoacyl dipeptides as orally active dual inhibitors of angiotensin-converting enzyme and neutral endopeptidase” (1996).

Tests used:
[1] = target: T1, Angiotensin-converting enzyme (Rattus norvegicus) (UniProt P47820); assay: Compound was tested for plasma inhibition of Angiotensin I converting enzyme activity in the conscious rat. Expressed as Inhibition of AI pressor response at 2 hr at a dose of 14.3 mg/kg po; type: organism-based; design: dose 14.3 mg/kg
T1 sequence (whole entry): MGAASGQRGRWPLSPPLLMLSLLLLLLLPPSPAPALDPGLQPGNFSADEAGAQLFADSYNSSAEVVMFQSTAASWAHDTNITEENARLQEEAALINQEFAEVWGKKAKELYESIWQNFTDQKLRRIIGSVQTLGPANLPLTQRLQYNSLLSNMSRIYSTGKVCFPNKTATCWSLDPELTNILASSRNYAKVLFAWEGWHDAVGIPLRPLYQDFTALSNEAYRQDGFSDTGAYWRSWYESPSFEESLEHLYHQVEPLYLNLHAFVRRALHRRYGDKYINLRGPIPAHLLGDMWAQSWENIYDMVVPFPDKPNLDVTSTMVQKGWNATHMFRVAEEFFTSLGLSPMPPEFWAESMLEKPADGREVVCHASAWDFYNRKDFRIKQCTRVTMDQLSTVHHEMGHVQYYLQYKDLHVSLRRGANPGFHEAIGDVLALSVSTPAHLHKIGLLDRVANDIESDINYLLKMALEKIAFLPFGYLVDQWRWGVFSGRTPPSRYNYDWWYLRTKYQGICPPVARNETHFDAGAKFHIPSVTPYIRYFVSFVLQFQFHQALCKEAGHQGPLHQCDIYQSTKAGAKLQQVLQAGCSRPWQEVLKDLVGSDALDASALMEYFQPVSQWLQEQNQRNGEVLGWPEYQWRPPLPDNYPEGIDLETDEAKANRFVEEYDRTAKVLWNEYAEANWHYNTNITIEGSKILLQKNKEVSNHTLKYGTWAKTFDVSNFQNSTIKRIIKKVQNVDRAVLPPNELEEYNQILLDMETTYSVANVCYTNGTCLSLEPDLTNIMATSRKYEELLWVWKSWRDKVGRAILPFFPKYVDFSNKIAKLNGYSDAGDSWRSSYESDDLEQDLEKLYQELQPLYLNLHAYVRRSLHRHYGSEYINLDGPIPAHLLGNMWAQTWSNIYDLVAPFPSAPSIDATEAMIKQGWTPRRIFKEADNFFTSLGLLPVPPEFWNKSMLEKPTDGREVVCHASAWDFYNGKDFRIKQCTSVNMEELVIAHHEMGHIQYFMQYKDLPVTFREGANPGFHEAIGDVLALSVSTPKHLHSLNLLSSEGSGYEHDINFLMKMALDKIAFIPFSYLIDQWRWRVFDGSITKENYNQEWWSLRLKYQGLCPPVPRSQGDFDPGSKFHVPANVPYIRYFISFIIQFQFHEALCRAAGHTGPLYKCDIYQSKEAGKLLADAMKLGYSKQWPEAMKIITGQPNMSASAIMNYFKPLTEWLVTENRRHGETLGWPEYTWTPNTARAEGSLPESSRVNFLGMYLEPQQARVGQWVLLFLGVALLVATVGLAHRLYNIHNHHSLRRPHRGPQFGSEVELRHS
In short: (§1)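 Male conscious normotensive Sprague-Dawley rats (275-390 g), given femoral arterial and venous catheters under methohexital sodium (75 mg/kg ip) anesthesia. Next day, pressor responses to three angiotensin-I challenges (300 ng/kg iv) recorded by direct arterial pressure. Compound then dosed orally, and AI challenge repeated at set times. Each post-dose response compared with the mean of the three baseline responses, giving % inhibition.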

Rattus norvegicus [2] = assay: Plasma ANF Concentration in the Conscious Rat at a dose of 14.3(po)mg/kg at 1 h; type: functional
In short: (§2)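 Male Sprague-Dawley rats (275-390 g), catheterized in femoral artery and vein under ketamine (150 mg/kg)/acepromazine, tethered and recovered 24 h, studied conscious. Continuous iv rat ANF(99-126) infusion at 450 ng/kg/min for 5 h; baseline blood at 60 min, then oral dosing, sampling at 30-240 min.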

Rattus norvegicus [3] = assay: Plasma ANF Concentration in the Conscious Rat at a dose of 14.3(po)mg/kg at 2 h; type: functional; in short: as §2
[4] = target: T1, Angiotensin-converting enzyme (Rattus norvegicus); assay: Compound was tested for plasma inhibition of Angiotensin I converting enzyme activity in the conscious rat. Expressed as Inhibition of AI pressor response at 6 hr at a dose of 14.3 mg/kg po; type: organism-based; design: dose 14.3 mg/kg
In short: (§3)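 Male conscious normotensive Sprague-Dawley rats (275-390 g), prepared under methohexital sodium (75 mg/kg ip) with femoral arterial and venous catheters. The next day, pressor responses to three angiotensin-I challenges (300 ng/kg iv) were recorded. Compound was then given orally and angiotensin-I challenges were repeated at set times. Percent inhibition is relative to the mean of the three baseline responses.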

[5] = target: T1, Angiotensin-converting enzyme (Rattus norvegicus); assay: Compound was tested for plasma inhibition of Angiotensin I converting enzyme activity in the conscious rat. Expressed as Inhibition of AI pressor response at 4 hr at a dose of 14.3 mg/kg po; type: organism-based; design: dose 14.3 mg/kg; in short: as §3
Rattus norvegicus [6] = assay: Plasma ANF Concentration in the Conscious Rat at a dose of 14.3(po)mg/kg at 4 h; type: functional; in short: as §2
Rattus norvegicus [7] = assay: Plasma ANF Concentration in the Conscious Rat at a dose of 14.3(po)mg/kg at 0.5 h; type: functional; in short: as §2
[8] = target: T1, Angiotensin-converting enzyme (Rattus norvegicus); assay: Compound was tested for plasma inhibition of Angiotensin I converting enzyme activity in the conscious rat. Expressed as Inhibition of AI pressor response at 1 hr at a dose of 14.3 mg/kg po; type: organism-based; design: dose 14.3 mg/kg; in short: as §1
[9] = target: T1, Angiotensin-converting enzyme (Rattus norvegicus); assay: Compound was tested for plasma inhibition of Angiotensin I converting enzyme activity in the conscious rat. Expressed as Inhibition of AI pressor response at 1 hr at a dose of 12.1 mg/kg po; type: organism-based; design: dose 12.1 mg/kg; in short: as §1
[10] = target: T1, Angiotensin-converting enzyme (Rattus norvegicus); assay: Compound was tested for plasma inhibition of Angiotensin I converting enzyme activity in the conscious rat. Expressed as Inhibition of AI pressor response at 2 hr at a dose of 12.1 mg/kg po; type: organism-based; design: dose 12.1 mg/kg; in short: as §1
[11] = target: T1, Angiotensin-converting enzyme (Rattus norvegicus); assay: Compound was tested for plasma inhibition of Angiotensin I converting enzyme activity in the conscious rat. Expressed as Inhibition of AI pressor response at 6 hr at a dose of 12.1 mg/kg po; type: organism-based; design: dose 12.1 mg/kg; in short: as §3
[12] = target: T1, Angiotensin-converting enzyme (Rattus norvegicus); assay: Compound was tested for plasma inhibition of Angiotensin I converting enzyme activity in the conscious rat. Expressed as Inhibition of AI pressor response at 4 hr at a dose of 12.1 mg/kg po; type: organism-based; design: dose 12.1 mg/kg; in short: as §1
[13] = target: T1, Angiotensin-converting enzyme (Rattus norvegicus); assay: Compound was tested for plasma inhibition of Angiotensin I converting enzyme activity in the conscious rat. Expressed as Inhibition of AI pressor response at 1 hr at a dose of 13.7 mg/kg po; type: organism-based; design: dose 13.7 mg/kg; in short: as §1
[14] = target: T1, Angiotensin-converting enzyme (Rattus norvegicus); assay: Compound was tested for plasma inhibition of Angiotensin I converting enzyme activity in the conscious rat. Expressed as Inhibition of AI pressor response at 4 hr at a dose of 13.7 mg/kg po; type: organism-based; design: dose 13.7 mg/kg; in short: as §3
[15] = target: T1, Angiotensin-converting enzyme (Rattus norvegicus); assay: Compound was tested for plasma inhibition of Angiotensin I converting enzyme activity in the conscious rat. Expressed as Inhibition of AI pressor response at 6 hr at a dose of 13.7 mg/kg po; type: organism-based; design: dose 13.7 mg/kg; in short: as §3
[16] = target: T1, Angiotensin-converting enzyme (Rattus norvegicus); assay: Compound was tested for plasma inhibition of Angiotensin I converting enzyme activity in the conscious rat. Expressed as Inhibition of AI pressor response at 2 hr at a dose of 13.7 mg/kg po; type: organism-based; design: dose 13.7 mg/kg; in short: as §1
[17] = target: T1, Angiotensin-converting enzyme (Rattus norvegicus); assay: Compound was tested for plasma inhibition of Angiotensin I converting enzyme activity in the conscious rat. Expressed as Inhibition of AI pressor response at 2 hr at a dose of 11.7 mg/kg po; type: organism-based; design: dose 11.7 mg/kg; in short: as §1
Rattus norvegicus [18] = assay: Plasma ANF Concentration in the Conscious Rat at a dose of 11.7(po)mg/kg at 1 h; type: functional
In short: (§4)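 Male Sprague-Dawley rats (275-390 g) received femoral artery and vein catheters under ketamine (150 mg/kg)/acepromazine and recovered for 24 h, tethered, before study conscious. ratANF(99-126) was infused at 450 ng/kg/min iv for 5 h. Baseline blood was drawn at 60 min into the infusion, then compound was given po.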

[19] = target: T1, Angiotensin-converting enzyme (Rattus norvegicus); assay: Compound was tested for plasma inhibition of Angiotensin I converting enzyme activity in the conscious rat. Expressed as Inhibition of AI pressor response at 6 hr at a dose of 11.7 mg/kg po; type: organism-based; design: dose 11.7 mg/kg; in short: as §3
Rattus norvegicus [20] = assay: Plasma ANF Concentration in the Conscious Rat at a dose of 11.7(po)mg/kg at 2 h; type: functional; in short: as §4
[21] = target: T1, Angiotensin-converting enzyme (Rattus norvegicus); assay: Compound was tested for plasma inhibition of Angiotensin I converting enzyme activity in the conscious rat. Expressed as Inhibition of AI pressor response at 4 hr at a dose of 11.7 mg/kg po; type: organism-based; design: dose 11.7 mg/kg; in short: as §1
Rattus norvegicus [22] = assay: Plasma ANF Concentration in the Conscious Rat at a dose of 11.7(po)mg/kg at 4 h; type: functional; in short: as §4
Rattus norvegicus [23] = assay: Plasma ANF Concentration in the Conscious Rat at a dose of 11.7(po)mg/kg at 0.5 h; type: functional; in short: as §4
[24] = target: T1, Angiotensin-converting enzyme (Rattus norvegicus); assay: Compound was tested for plasma inhibition of Angiotensin I converting enzyme activity in the conscious rat. Expressed as Inhibition of AI pressor response at 1 hr at a dose of 11.7 mg/kg po; type: organism-based; design: dose 11.7 mg/kg; in short: as §1
[25] = target: T1, Angiotensin-converting enzyme (Rattus norvegicus); assay: Compound was tested for plasma inhibition of Angiotensin I converting enzyme activity in the conscious rat. Expressed as Inhibition of AI pressor response at 2 hr at a dose of 13.5 mg/kg po; type: organism-based; design: dose 13.5 mg/kg; in short: as §1
[26] = target: T1, Angiotensin-converting enzyme (Rattus norvegicus); assay: Compound was tested for plasma inhibition of Angiotensin I converting enzyme activity in the conscious rat. Expressed as Inhibition of AI pressor response at 1 hr at a dose of 13.5 mg/kg po; type: organism-based; design: dose 13.5 mg/kg; in short: as §1
[27] = target: T1, Angiotensin-converting enzyme (Rattus norvegicus); assay: Compound was tested for plasma inhibition of Angiotensin I converting enzyme activity in the conscious rat. Expressed as Inhibition of AI pressor response at 6 hr at a dose of 13.5 mg/kg po; type: organism-based; design: dose 13.5 mg/kg; in short: as §3
[28] = target: T1, Angiotensin-converting enzyme (Rattus norvegicus); assay: Compound was tested for plasma inhibition of Angiotensin I converting enzyme activity in the conscious rat. Expressed as Inhibition of AI pressor response at 4 hr at a dose of 13.5 mg/kg po; type: organism-based; design: dose 13.5 mg/kg; in short: as §3

With `CCOC(=O)[C@H](Cc1ccc(OC(=O)c2cccnc2)cc1)NC(=O)C1(NC(=O)[C@H](SC(C)=O)C(C)C)CCCC1` the inhibition [1] was 75%, the Control (Rattus norvegicus [2]) was 234% and the Control (Rattus norvegicus [3]) was 246%. The inhibition [4] was 60%, the inhibition [5] was 67% and the Control (Rattus norvegicus [6]) was 277%. The Control (Rattus norvegicus [7]) was 246% and the inhibition [8] was 78%.

Work on `CCCOC(=O)[C@H](Cc1ccc(O)cc1)NC(=O)C1(NC(=O)[C@H](SC(C)=O)C(C)C)CCCC1` yielded an inhibition [9] of 74%, an inhibition [10] of 69% and an inhibition [11] of 19%. The inhibition [12] was 37%.

In the case of `CCOC(=O)[C@H](Cc1ccc(OC(=O)c2ccncc2)cc1)NC(=O)C1(NC(=O)[C@H](SC(C)=O)C(C)C)CCCC1`, the inhibition [1] is reported as 75%, the Control (Rattus norvegicus [2]) is reported as 193% and the Control (Rattus norvegicus [3]) is reported as 183%. It also gave an inhibition [4] of 55%, an inhibition [5] of 70% and a Control (Rattus norvegicus [6]) of 159%. For the same compound, the Control (Rattus norvegicus [7]) was 165% and the inhibition [8] was 79%.

`CCCCOC(=O)[C@H](Cc1ccc(O)cc1)NC(=O)C1(NC(=O)[C@H](SC(=O)C2CCCC2)C(C)C)CCCC1` showed an inhibition [13] of 57%, an inhibition [14] of 38% and an inhibition [15] of 27%. It also gave an inhibition [16] of 49%.

For `COC(=O)[C@H](Cc1ccc(OC)cc1)NC(=O)C1(NC(=O)[C@H](SC(C)=O)C(C)C)CCCC1`, the inhibition [17] was 90%, the Control (Rattus norvegicus [18]) was 337% and the inhibition [19] was 78%. For the same compound, the Control (Rattus norvegicus [20]) was 263%, the inhibition [21] was 87% and the Control (Rattus norvegicus [22]) was 342%. The Control (Rattus norvegicus [23]) was 279% and the inhibition [24] was 97%.

`CCOC(=O)Oc1ccc(C[C@H](NC(=O)C2(NC(=O)[C@H](SC(C)=O)C(C)C)CCCC2)C(=O)OCC)cc1` was tested, and the inhibition [25] was 28%, the inhibition [26] was 24% and the inhibition [27] was 21%. For the same compound, the inhibition [28] was 25%.
